Results from ChEMBL document CHEMBL1146374, “Clubbed triazoles: a novel approach to antitubercular drugs” (Eur J Med Chem, 2007).
In brackets after ≈: the same amount, converted by molar mass.

Columns and labels:
[1] = tested on: Mycobacterium tuberculosis; experiment: (§1) Antituberculosis activity against Mycobacterium tuberculosis H37Rv by Microplate Alamar Blue Assay; format: functional
How it was run: (§2)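 MIC against M. tuberculosis H37Rv (ATCC 27294) in BACTEC 12B medium by broth microdilution (MABA). Primary actives were retested at lower concentrations. MIC is the lowest concentration giving a […] fluorescence reduction versus controls. Fluorescent compounds were run in the BACTEC 460 radiometric system. Rifampin was the reference.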

[2] = Cytotoxicity against Vero-C1008 cells at 6.25 to 50 ug/ml; format: cell-based; conditions: chlorocebus sabaeus
How it was run: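 Vero-C-1008 cells were exposed to compounds at several concentrations across 6.25–50 µg/ml. Cytotoxicity was read out by neutral red uptake.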

Escherichia coli = experiment: Antibacterial activity against Escherichia coli at 50 to 100 uM after 24 hrs by well diffusion method; format: functional
How it was run: (§3)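 Agar well diffusion: nutrient agar plates with 10 mm wells cut by sterile cork borer; 24-h subcultured bacteria swabbed onto the plates from nutrient broth. Compounds were dissolved in chloroform and added to wells at […]. Gentamycin served as the standard antibiotic.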

Salmonella typhi = experiment: Antibacterial activity against Salmonella typhi at 50 to 100 uM after 24 hrs by well diffusion method; format: functional, Salmonella enterica subsp. enterica serovar Typhi
How it was run: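 Agar well diffusion on nutrient agar plates; wells cut with a 10 mm sterile cork borer. Plates swabbed with 24-h subcultured bacteria from nutrient broth. Compounds dissolved in chloroform and added to wells at a range of concentrations. Gentamycin was the standard.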

[3] = tested on: Mycobacterium tuberculosis; experiment: Growth inhibition of Mycobacterium tuberculosis H37Rv at 6.25 ug/ml by Microplate Alamar Blue Assay; format: functional; conditions: read-out: GI
How it was run: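 Primary single-concentration screen against M. tuberculosis H37Rv (ATCC 27294) in BACTEC 12B medium by MABA broth microdilution, read as % inhibition. Compounds that fluoresce were tested in the BACTEC 460 radiometric system. More than 95% inhibition was the activity cutoff.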

[4] = tested on: Mycobacterium tuberculosis; experiment: as §1; format: functional; how it was run: as §2; remark: listed apart in the source
Pseudomonas aeruginosa = experiment: Antibacterial activity against Pseudomonas aeruginosa at 50 to 100 uM after 24 hrs by well diffusion method; format: functional; how it was run: as §3
Staphylococcus aureus = experiment: Antibacterial activity against Staphylococcus aureus at 50 to 100 uM after 24 hrs by well diffusion method; format: functional; how it was run: as §3

CC(=O)NNC(=O)CSc1nnc(Cc2csc(NCCC(=O)O)n2)n1NC(=O)c1ccccc1
MIC [1]: < 6.25 µg/mL | Activity [2]: Non-toxic

NNC(=O)CSc1nnc(Cc2csc(NC(=O)c3ccccc3)n2)n1NC(=O)c1ccccc1
MIC [1]: < 6.25 µg/mL | zone of inhibition (Escherichia coli): 30 mm | Inhibition (Salmonella typhi): 29% | Activity [2]: Non-toxic | inhibition of growth at 6.25 µg/mL [3]: 100% | MIC [4]: 6.25 µM (≈ 3.18 µg/mL) | zone of inhibition (Pseudomonas aeruginosa): 34 mm | zone of inhibition (Staphylococcus aureus): 33 mm

CC(=O)Nc1nc(Cc2nnc(SCSc3nnc(Cc4csc(NC(C)=O)n4)n3NC(=O)c3ccccc3)n2NC(=O)c2ccccc2)cs1
MIC [1]: < 6.25 µg/mL | zone of inhibition (Escherichia coli): 12 mm | Inhibition (Salmonella typhi): 12% | Activity [2]: Non-toxic | zone of inhibition (Pseudomonas aeruginosa): 16 mm | zone of inhibition (Staphylococcus aureus): 16 mm

CC(=O)Nc1nc(Cc2nnc(SCC(=O)NN)n2NC(=O)c2ccccc2)cs1
MIC [1]: < 6.25 µg/mL | zone of inhibition (Escherichia coli): 26 mm | Inhibition (Salmonella typhi): 24% | Activity [2]: Non-toxic | inhibition of growth at 6.25 µg/mL [3]: 100% | MIC [4]: 3.13 µM (≈ 1.4 µg/mL) | zone of inhibition (Pseudomonas aeruginosa): 32 mm | zone of inhibition (Staphylococcus aureus): 32 mm

O=C(CSc1nnc(Cc2csc(NC(=O)CCl)n2)n1NC(=O)c1ccccc1)NNC(=O)c1ccccc1
MIC [1]: < 6.25 µg/mL | Activity [2]: Non-toxic

COC(=O)CSc1nnc(Cc2csc(NC(C)=O)n2)n1NC(=O)c1ccccc1
MIC [1]: < 6.25 µg/mL | zone of inhibition (Escherichia coli): 24 mm | Inhibition (Salmonella typhi): 24% | Activity [2]: Non-toxic | zone of inhibition (Pseudomonas aeruginosa): 11 mm | zone of inhibition (Staphylococcus aureus): 22 mm

CC(=O)NNC(=O)CSc1nnc(Cc2csc(NC(=O)CCl)n2)n1NC(=O)c1ccccc1
MIC [1]: < 6.25 µg/mL | zone of inhibition (Escherichia coli): 14 mm | Inhibition (Salmonella typhi): 14% | Activity [2]: Non-toxic | zone of inhibition (Pseudomonas aeruginosa): 10 mm | zone of inhibition (Staphylococcus aureus): 24 mm

N#CCSc1nnc(Cc2csc(NC(=O)CCl)n2)n1NC(=O)c1ccccc1
MIC [1]: < 6.25 µg/mL | zone of inhibition (Escherichia coli): 10 mm | Inhibition (Salmonella typhi): 10% | Activity [2]: Non-toxic | zone of inhibition (Pseudomonas aeruginosa): 16 mm | zone of inhibition (Staphylococcus aureus): 20 mm

GENTAMICIN
inhibition (Escherichia coli): 31% | inhibition (Salmonella typhi; Salmonella enterica subsp. enterica serovar Typhi): 30% | inhibition (Pseudomonas aeruginosa): 35% | inhibition (Staphylococcus aureus): 34%

O=C(Nc1nc(Cc2nnc(SCSc3nnc(Cc4csc(NC(=O)c5ccccc5)n4)n3NC(=O)c3ccccc3)n2NC(=O)c2ccccc2)cs1)c1ccccc1
MIC [1]: < 6.25 µg/mL | zone of inhibition (Escherichia coli): 16 mm | Inhibition (Salmonella typhi): 12% | Activity [2]: Non-toxic | zone of inhibition (Pseudomonas aeruginosa): 24 mm | zone of inhibition (Staphylococcus aureus): 11 mm

Nn1c(S)nnc1Cc1csc(NCCC(=O)O)n1
MIC [1]: < 6.25 µg/mL | zone of inhibition (Escherichia coli): 20 mm | Inhibition (Salmonella typhi): 16% | Activity [2]: Non-toxic | zone of inhibition (Pseudomonas aeruginosa): 22 mm | zone of inhibition (Staphylococcus aureus): 25 mm

O=C(CSc1nnc(Cc2csc(NC(=O)CCl)n2)n1NC(=O)c1ccccc1)N/N=C/c1ccccc1
MIC [1]: < 6.25 µg/mL | Activity [2]: Non-toxic | inhibition of growth at 6.25 µg/mL [3]: 98% | MIC [4]: 0.78 µM (≈ 0.444 µg/mL)

CC(=O)Nc1nc(Cc2nnc(S)n2NC(=O)c2ccccc2)cs1
MIC [1]: < 6.25 µg/mL | zone of inhibition (Escherichia coli): 20 mm | Inhibition (Salmonella typhi): 16% | Activity [2]: Non-toxic | zone of inhibition (Pseudomonas aeruginosa): 16 mm | zone of inhibition (Staphylococcus aureus): 16 mm

O=C(O)CCNc1nc(Cc2nnc(S)n2NC(=O)c2ccccc2)cs1
MIC [1]: < 6.25 µg/mL | zone of inhibition (Escherichia coli): 15 mm | Inhibition (Salmonella typhi): 22% | Activity [2]: Non-toxic | zone of inhibition (Pseudomonas aeruginosa): 17 mm | zone of inhibition (Staphylococcus aureus): 11 mm

CC(=O)Nc1nc(Cc2nnc(SCC(=O)NNC(=O)CCl)n2NC(=O)c2ccccc2)cs1
MIC [1]: < 6.25 µg/mL | Activity [2]: Non-toxic

O=C(Nc1nc(Cc2nnc(S)n2NC(=O)c2ccccc2)cs1)c1ccccc1
MIC [1]: < 6.25 µg/mL | zone of inhibition (Escherichia coli): 10 mm | Inhibition (Salmonella typhi): 18% | Activity [2]: Non-toxic | zone of inhibition (Pseudomonas aeruginosa): 10 mm | zone of inhibition (Staphylococcus aureus): 16 mm

CC(=O)NNC(=O)CSc1nnc(Cc2csc(NC(C)=O)n2)n1NC(=O)c1ccccc1
MIC [1]: < 6.25 µg/mL | zone of inhibition (Escherichia coli): 10 mm | Inhibition (Salmonella typhi): 18% | Activity [2]: Non-toxic | zone of inhibition (Pseudomonas aeruginosa): 18 mm | zone of inhibition (Staphylococcus aureus): 21 mm

CC(=O)Nc1nc(Cc2nnc(SCc3nnc(S)n3N)n2NC(=O)c2ccccc2)cs1
MIC [1]: < 6.25 µg/mL | zone of inhibition (Escherichia coli): 12 mm | Inhibition (Salmonella typhi): 18% | Activity [2]: Non-toxic | zone of inhibition (Pseudomonas aeruginosa): 16 mm | zone of inhibition (Staphylococcus aureus): 14 mm

O=C(CSc1nnc(Cc2csc(NC(=O)c3ccccc3)n2)n1NC(=O)c1ccccc1)NNC(=O)c1ccccc1
MIC [1]: < 6.25 µg/mL | Activity [2]: Non-toxic
